Only some compounds are listed: those with a hit (about 4.3% of all), similar ones and a draw of the others.
MC4R barr agon – activates human MC4R beta-arrestin recruitment | U2OS MC4R beta-arrestin complementation, luminescence; percent of melanotan II response, DMSO zero | activation, % at 8.9 µM | 360,000 compounds, 0.98% hits;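 active means activation above a per-plate cutoff, the mean activation of sample wells on that plate plus 3 SD, cut at about 8% in these data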
Target sequence (P32245 whole entry, looked up): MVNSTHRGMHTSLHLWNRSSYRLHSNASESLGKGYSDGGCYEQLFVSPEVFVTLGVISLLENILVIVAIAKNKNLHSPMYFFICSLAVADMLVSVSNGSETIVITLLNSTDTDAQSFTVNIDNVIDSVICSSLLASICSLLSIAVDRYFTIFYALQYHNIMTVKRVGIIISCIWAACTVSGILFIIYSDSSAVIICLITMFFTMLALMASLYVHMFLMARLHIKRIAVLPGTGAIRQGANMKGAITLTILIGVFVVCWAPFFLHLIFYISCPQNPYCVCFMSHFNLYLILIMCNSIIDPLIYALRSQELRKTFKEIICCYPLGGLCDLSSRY
HTR2A ag – activates the mouse 5-HT2A serotonin receptor; CHO-K1 mHTR2A beta-arrestin complementation, luminescence; percent of 30 µM serotonin response; AID 624169; 360,000 compounds, 0.66% hits; activation, % at 7.6 µM; P35363;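 active means activation above a run cutoff, the mean activation of all tested compounds plus 3 SD, cut at about 14% in these data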
MC4R antag cAMP – antagonists of human melanocortin 4 receptor (MC4R) | P32245 | MC4R-expressing cells, MTII-stimulated cAMP, LANCE TR-FRET | inhibition, % at 6.5 µM | 360,000 compounds, 0.48% hits | AID 540295;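 active means inhibition above its plate's cutoff, the mean of tested wells on that plate plus 3 SD, cut at about 29% in these data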
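System – human MC4R-expressing U2OS cells · Also added – Melanotan II · Dosing – one concentration, 6.5 µM nominal · Timing – 30-min compound, 1-h challenge, 1-h detection, room temperature · Measured by – Eu-cAMP/anti-cAMP TR-FRET, emission 671 nm · Replicates – singlicate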
TAAR1 agonist – agonists of human TAAR1 | CHO RD-HGA16 TAAR1, Fluo-8 calcium fluorescence; vehicle wells 0%, saturating PEA agonist 100% | activation, % at 3 µM | 360,000 compounds, 0.99% hits;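 active means activation above the mean activation of all test compounds in the run plus 3 SD, cut at about 38% in these data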
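Test system: RD-HGA16 (CHO) cells co-expressing Gα16 and hTAAR1; dosing: one-point dosing at 3 µM (nominal); timing: 17-24 h seeding, 75 min 37 °C dye, 30 min RT; signal: kinetic Fluo-8 calcium fluorescence; read-out basis: % activation relative to PEA EC100 response; controls: DMSO and PEA EC100; replicates: n 1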
B2AR ag – human beta-2 adrenergic receptor agonism by FAP. response, % (test concentration not listed). 340,000 compounds, 0.43% hits. Am2.2-beta2AR cells, FAP receptor internalization, flow cytometry;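 active means response above a set limit, near 3 SD of response in nonfluorescent compounds, cut at about 42% in these data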
Target sequence (P07550 whole entry, looked up): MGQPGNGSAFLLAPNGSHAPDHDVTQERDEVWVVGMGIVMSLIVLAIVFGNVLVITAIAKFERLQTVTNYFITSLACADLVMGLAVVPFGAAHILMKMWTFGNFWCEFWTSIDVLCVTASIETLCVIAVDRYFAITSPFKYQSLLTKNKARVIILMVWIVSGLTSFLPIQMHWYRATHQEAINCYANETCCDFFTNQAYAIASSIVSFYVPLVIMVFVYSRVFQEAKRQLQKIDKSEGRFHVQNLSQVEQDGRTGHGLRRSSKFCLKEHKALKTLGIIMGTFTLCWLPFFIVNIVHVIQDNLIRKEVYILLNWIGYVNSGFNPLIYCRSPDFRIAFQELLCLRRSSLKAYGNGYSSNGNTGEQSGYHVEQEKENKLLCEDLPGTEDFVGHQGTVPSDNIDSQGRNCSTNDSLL
TAAR1 antag – human TAAR1 antagonism; Q96RJ0; CHO RD-HGA16 TAAR1, Fluo-8 calcium fluorescence, antagonist; inhibition, % at 3 µM; 360,000 compounds, 1.5% hits; AID 624466;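 active means inhibition above a per-plate cutoff, the mean inhibition of test compounds on that plate plus 3 SD, cut at about 49% in these data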
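Test system – hTAAR1-expressing CHO RD-HGA16 cells, Gα16-coupled · Also added – β-PEA at EC80 concentration, post-compound challenge · Compound – 3 µM, single point · Incubation – dye loading 75 min at 37 °C, then 30 min room temperature · Measured by – Fluo-8 intracellular calcium dye fluorescence, real-time kinetic reads · Benchmarks – vehicle and agonist controls · Replicates – singlicate, one well per test compound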
Beta2AR ag CP1 – activates human beta-2 adrenergic receptor; shares compounds with B2AR ag; Am2.2-beta2AR cells, FAP surface receptor, flow cytometry; active compounds read low; percent response (surface receptor), % at 10 µM; 1,100 compounds, 25% hits;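 active means surface receptor percent response at or below 58%, roughly 3 SD from nonfluorescent compounds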
FAP fluor counter – fluorescence artifact in beta-2AR agonist FAP counterscreen; shares compounds with B2AR ag; Am2.2 cells, FAP fluorogen flow cytometry; active compounds read low; calls only at 10 µM; 1,100 tested, under 10 active; AID 588765;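 active means percent response below a set limit in fluorescence channel 1 and below 50% in channel 8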
Each line names hits and unclear results; the compound was inactive in the other large screens (follow-up assays come after a bar, where shown).

Oc1ccccc1Nc1nc(NCC2CCCO2)c2ccccc2n1 (configuration not stated)	B2AR ag 47 | Beta2AR ag CP1 8.6 | FAP fluor counter active
N=c1n(CC(=O)c2ccc(Br)cc2)c2ccccc2n1Cc1ccccc1	TAAR1 agonist 38, B2AR ag 74 | Beta2AR ag CP1 33 | FAP fluor counter inactive
Cn1c(=S)[nH]c2scc(-c3cccs3)c2c1=O	none
O=C(CN1CCN(Cc2ccccc2)CC1)Nc1ccc(N2CCOCC2)cc1	B2AR ag 50.3 | Beta2AR ag CP1 inactive | FAP fluor counter inactive
CNCCCC12CCC(c3ccccc31)c1ccccc12	none | Beta2AR ag CP1 inactive | FAP fluor counter inactive
CCOC(=O)c1ccc(N2C(=O)c3n[nH]c(-c4ccco4)c3C2c2cccc([N+](=O)[O-])c2)cc1 (configuration not stated)	B2AR ag 85.4 | Beta2AR ag CP1 23.3 | FAP fluor counter inactive
CCOC(=O)c1[nH]c(=S)n(Cc2ccccc2)c1C(=O)OCC	B2AR ag 42.9 | Beta2AR ag CP1 inactive | FAP fluor counter inactive
CCCCn1c(=N)n(CC(=O)c2ccc(Br)s2)c2ccccc21	B2AR ag 82.1 | Beta2AR ag CP1 0.9 | FAP fluor counter inactive
O=c1c2c([nH]n1-c1ccccc1)C[C@@H](C1CCCCC1)O[C@H]2c1ccc(F)cc1	none (no result: MC4R barr agon, MC4R antag cAMP, TAAR1 agonist, B2AR ag, TAAR1 antag)
CCc1cccc(CC)c1NC(=O)c1cc(CN2C(=O)c3ccccc3C2=O)ccc1OC	none
Cc1ccc2c(c1)C(=O)N(CCCCO)C2=O	B2AR ag 84 | Beta2AR ag CP1 inactive | FAP fluor counter inactive
O=C(c1cccc(S(=O)(=O)N2CCCCC2)c1)N(CCc1ccccc1)Cc1ccccc1	none
CCc1ccccc1N(C)S(=O)(=O)c1ccc2[nH]cc(C(=O)O)c(=O)c2c1	B2AR ag 76 | Beta2AR ag CP1 inactive | FAP fluor counter inactive
COc1cc(OC)c(N2CC(C(=O)Nc3cccc(C(=O)NC4CC4)c3)CC2=O)cc1Cl (configuration not stated)	none
Cc1ccc(C(=O)c2cc([N+](=O)[O-])ccc2N2CCCCC2)c(C)c1	B2AR ag 61 | Beta2AR ag CP1 41 | FAP fluor counter inactive
C#CCNC(=O)C[C@H]1C[C@@]2(C(=O)OC)C(=C[C@H](COCc3ccccc3)O[C@@H]2C)N(Cc2ccc3c(c2)OCO3)C1=O	none (no result: MC4R barr agon, HTR2A ag, MC4R antag cAMP, B2AR ag)
COc1ccccc1NCC(O)Cn1c2ccccc2c2ccccc21 (configuration not stated)	none
O=C(NCc1ccc2c(c1)OCO2)C1CCCCC1	none
COc1cc2nc(N3CCN(C(=O)C4COc5ccccc5O4)CC3)nc(N)c2cc1OC (configuration not stated)	none | Beta2AR ag CP1 inactive | FAP fluor counter inactive
CC(=O)C1=CCC(c2ccc(Cl)cc2)N(S(=O)(=O)c2ccccc2C)C1 (configuration not stated)	none (no result: MC4R barr agon, MC4R antag cAMP, B2AR ag)
c1ccc(CN2CCN(c3nc(NCc4ccco4)c4ccccc4n3)CC2)cc1	none | Beta2AR ag CP1 inactive | FAP fluor counter inactive
COc1cc(C(=O)Oc2c(CN3CCOCC3)cc(Cl)c3cccnc23)cc(OC)c1OC	none (no result: TAAR1 agonist, TAAR1 antag) | Beta2AR ag CP1 inactive | FAP fluor counter inactive
CC(C)c1ccc(-n2nnnc2SCc2nc(N)nc(N)n2)cc1	none (no result: B2AR ag)
COC(=O)c1cc2c(c3c4ccccc4n(S(=O)(=O)c4ccc(OC)cc4)c13)C(=O)N(Cc1ccco1)C2	none (no result: MC4R barr agon, HTR2A ag, MC4R antag cAMP, B2AR ag)
Cc1cc(C)n2nc(C(=O)Nc3cccc(S(=O)(=O)N(C)c4ccccc4)c3)nc2n1	B2AR ag 75 | Beta2AR ag CP1 12 | FAP fluor counter inactive
O=C(CNC(=O)c1cccc(Cl)c1)N/N=C/c1cccnc1	none
COC(=O)c1cccc(NC(=O)CSc2nnc(COc3cccc(C)c3)n2C)c1	none
CC(=O)NC(Cc1c[nH]c2ccccc12)C(=O)OCC(=O)N1CCN(S(=O)(=O)c2ccc(Cl)cc2)CC1 (configuration not stated)	none
Nc1cccc(C#Cc2ccc3c(=O)c4ccccc4oc3c2)c1	B2AR ag 48 | Beta2AR ag CP1 28 | FAP fluor counter inactive
Cc1ccc(OCC(O)Cn2c(=N)n(Cc3ccccc3)c3ccccc32)cc1 (configuration not stated)	B2AR ag 55 | Beta2AR ag CP1 17 | FAP fluor counter inactive
CCCC(=O)N1CCN(c2ccc(NC(=O)c3ccc([N+](=O)[O-])o3)cc2)CC1	none
COc1ccccc1-c1ccc2c(c1)C(C)(Cc1ccc(OC(F)(F)F)cc1)C(=O)N2 (configuration not stated)	none (no result: B2AR ag)
CCOC(=O)C1=C(c2ccccc2)Nc2ncnn2C1c1ccc(C(=O)O)cc1 (configuration not stated)	none
N=c1n(Cc2ccc(Cl)cc2)c2ccccc2n1CC(O)COc1ccccc1 (configuration not stated)	MC4R barr agon 12, B2AR ag 43 | Beta2AR ag CP1 19 | FAP fluor counter inactive
CCc1ccccc1N(CC(=O)NC(C)c1ccccc1)S(C)(=O)=O (configuration not stated)	none
CCCCOc1cccc(C(=O)Nc2ccc(NC(=O)c3cccs3)cc2)c1	B2AR ag 79 | Beta2AR ag CP1 21 | FAP fluor counter inactive
CCOC(=O)c1c(-c2ccccc2)oc2ccc(O)c(CN3CCCC3)c12	B2AR ag 95 | Beta2AR ag CP1 inactive | FAP fluor counter inactive
CC1Sc2ccc(C(=O)O)cc2NC1=O (configuration not stated)	none
Cc1ccc(C(=O)NCCNC(=O)c2ccc(C)nc2)cc1	B2AR ag 60.6 | Beta2AR ag CP1 inactive | FAP fluor counter inactive
CN(Cc1cccs1)c1nc(-c2cccnc2)nc2ccccc12	B2AR ag 103 | Beta2AR ag CP1 2.7 | FAP fluor counter inactive
NC(=S)N=Nc1c(O)n(Cc2ccc(F)cc2)c2ccccc12	none | Beta2AR ag CP1 inactive | FAP fluor counter inactive
Cc1cc(C)n2nc(C(=O)Nc3ccc(S(=O)(=O)N4CCCC4)cc3)nc2n1	B2AR ag 46 | Beta2AR ag CP1 inactive | FAP fluor counter inactive
Cc1ccc(C(=O)Nc2ccc(O)cc2C(=O)O)cc1C	none | Beta2AR ag CP1 inactive | FAP fluor counter inactive
Cc1ccc(-c2nc(CS(=O)(=O)CC(=O)NCCN3CCOCC3)c(C)o2)cc1	none
CSc1ncc(C(=O)Nc2ccccc2F)c(-c2ccccc2)n1	none
CCN1CCN(c2ccc(NC(=O)c3ccc(Br)o3)cc2)CC1	none | Beta2AR ag CP1 inactive | FAP fluor counter inactive
Cc1cccc(NC(=O)c2cc(-c3cccnc3)nc3c(C)cccc23)n1	B2AR ag 75.1 | Beta2AR ag CP1 inactive | FAP fluor counter inactive

Compound activity deposited in PubChem BioAssay by several laboratories.
